Measured values published in ChEMBL document CHEMBL4706762, “Massively Parallel Optimization of the Linker Domain in Small Molecule Dimers Targeting a Toxic r(CUG) Repeat Expansion” (ACS Med Chem Lett, 2021).
Activity calls are given as the source filed them. The rule behind the calls is not given here.

Experiments:
[1] = Drug localization in nucleus of DM1-patient derived myotubes at 5 uM measured after 24 hrs by live-cell fluorescence microscopy; format: ADME, subcellular; conditions: human, myotube
Outline: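 DM1 patient myotubes bearing 1300 r(CUG) repeats given 5 μM agent; subcellular localization followed via intrinsic fluorescence of the H RNA-binding modules.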

[2] = Cytotoxicity against DM1-patient derived myotubes assessed as change in cellular morphology at 5 uM measured after 48 hrs; conditions: human, myotube
Outline: (§1)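 Cell morphology of DM1 patient-derived myotubes inspected during 48 h splicing treatment at 5 μM; agents altering morphology were re-tested at 1 μM.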

[3] = Cytotoxicity against DM1-patient derived myotubes assessed as change in cellular morphology at 1 uM measured after 48 hrs; conditions: human, myotube; outline: as §1
r(CUG) repeat expansion [4] = assay: Binding affinity to r(CUG)exp RNA repeat in DM1-patient derived myotubes assessed as improvement in MBNL1 exon 5 splicing defect at 1 uM measured after 48 hrs by RT-qPCR analysis relative to control; conditions: Homo sapiens, Myotube
Outline: (§2)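 DM1 patient-derived myotubes (1300 r(CUG) repeats) treated 48 h, then MBNL1 exon 5 splicing rescue measured. Single-dose screens at 5 μM or 1 μM, where 1 μM was used if 5 μM altered morphology, n = 3. Dose–response also run, n = 6. SD shown; one-way ANOVA.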

r(CUG) repeat expansion [5] = assay: Binding affinity to r(CUG)exp RNA repeat in DM1-patient derived myotubes assessed as improvement in MBNL1 exon 5 splicing defect measured after 48 hrs by RT-qPCR analysis; format: tissue-based; conditions: Homo sapiens, Myotube, dose 0.04-1 µM
r(CUG) repeat expansion [6] = assay: Binding affinity to r(CUG)exp RNA repeat in DM1-patient derived myotubes assessed as improvement in MBNL1 exon 5 splicing defect at 0.2 uM measured after 48 hrs by RT-qPCR analysis relative to control; conditions: Homo sapiens, Myotube; outline: as §2
Myotube [7] = assay: Effect on alternative splicing of MAP4K4 exon 22a in DM1-patient derived myotubes at 0.04 to 1 uM measured after 48 hrs by RT-qPCR analysis; format: functional; conditions: Homo sapiens, dose 0.04-1 µM
r(CUG) repeat expansion [8] = assay: Binding affinity to r(CUG)12 RNA repeat (unknown origin) measured after 10 mins by fluorescence assay; format: nucleic-acid assay
Nucleic Acid = assay: Binding affinity to r(CG)8 RNA repeat (unknown origin) measured after 10 mins by fluorescence assay; format: nucleic-acid assay
r(CUG) repeat expansion [9] = assay: Binding affinity to 5'-biotinylated r(CUG)12 RNA repeat (unknown origin) assessed as disruption of r(CUG)12-His-tagged MBNL1 complex formation preincubated for 15 mins followed by MBNL1 addition and measured after 15 mins by TR-FRET assay; format: nucleic-acid assay
Myotube [10] = assay: Effect on DMPK transcription in DM1-patient derived myotubes at 0.04 to 1 uM measured after 48 hrs by RT-qPCR analysis; format: functional; conditions: Homo sapiens, dose 0.04-1 µM
Outline: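 Transcript levels, either DMPK or r(CUG) repeat-containing mRNAs, quantified by RT-qPCR in treated DM1 myotubes; n = 6, one-way ANOVA.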

Myotube [11] = assay: Effect on MBNL1 exon 5 splicing in wild type human myotubes at 0.04 to 1 uM measured after 48 hrs by RT-qPCR analysis; format: functional; conditions: dose 0.04-1 µM
r(CUG) repeat expansion [12] = assay: Binding affinity to r(CUG)exp RNA repeat in DM1-patient derived myotubes assessed as reduction in number of r(CUG)exp-MBNL1 foci at 1 uM measured after 48 hrs by RNA fluorescence in situ hybridization assay; set-up: scale not given: the % may be the effect or the level left; conditions: Homo sapiens, Myotube
Outline: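 Nuclear foci counted in DM1 myotubes by confocal imaging: MBNL1 by immunofluorescence, r(CUG)exp by RNA FISH. Foci per nucleus from 40 nuclei per replicate, n = 3; Student's t-test.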

Row | Compound | Drug uptake [1] | Activity [2] | Activity [3] | Activity (r(CUG) repeat expansion [4]) | Activity (r(CUG) repeat expansion [5]) | Activity (r(CUG) repeat expansion [6]) | Activity (Myotube [7]) | EC50 (r(CUG) repeat expansion [8]) | Activity (Nucleic Acid) | IC50 (r(CUG) repeat expansion [9]) | Activity (Myotube [10]) | Activity (Myotube [11]) | Activity (r(CUG) repeat expansion [12])
1 | COc1ccc(CN(CC(=O)N(CCCNC(=O)CCCOc2cccc(-c3nc4ccc(-c5nc6cc(N7CCN(C)CC7)ccc6[nH]5)cc4[nH]3)c2)CC(N)=O)C(=O)CN(Cc2cccnc2)C(=O)CN(C(=O)CN(C)C(=O)CCCOc2cccc(-c3nc4ccc(-c5nc6cc(N7CCN(C)CC7)ccc6[nH]5)cc4[nH]3)c2)C2CC2)cc1 | Active | Toxic | Non-Toxic | Active | Dose-dependent effect | 2% | – | – | – | – | – | – | –
2 | CNCCCCN(CC(=O)N(CCCCNC)CC(=O)N(CCN)CC(=O)N(CCCNC(=O)CCCOc1cccc(-c2nc3ccc(-c4nc5cc(N6CCN(C)CC6)ccc5[nH]4)cc3[nH]2)c1)CC(N)=O)C(=O)CN(C)C(=O)CCCOc1cccc(-c2nc3ccc(-c4nc5cc(N6CCN(C)CC6)ccc5[nH]4)cc3[nH]2)c1 | Active | Toxic | Non-Toxic | Active | – | – | – | – | – | – | – | – | –
3 | CCCN(CC(=O)N(CCCCNC)CC(=O)N(C)CC(=O)N(CCCNC(=O)CCCOc1cccc(-c2nc3ccc(-c4nc5cc(N6CCN(C)CC6)ccc5[nH]4)cc3[nH]2)c1)CC(N)=O)C(=O)CN(CCO)C(=O)CCCOc1cccc(-c2nc3ccc(-c4nc5cc(N6CCN(C)CC6)ccc5[nH]4)cc3[nH]2)c1 | Active | Non-Toxic | – | – | – | – | – | – | – | – | – | – | –
4 | CNCCCCN(CC(=O)N(CC(=O)N(CCCNC(=O)CCCOc1cccc(-c2nc3ccc(-c4nc5cc(N6CCN(C)CC6)ccc5[nH]4)cc3[nH]2)c1)CC(N)=O)C1CC1)C(=O)CN(CCOC)C(=O)CN(CCO)C(=O)CCCOc1cccc(-c2nc3ccc(-c4nc5cc(N6CCN(C)CC6)ccc5[nH]4)cc3[nH]2)c1 | Active | Non-Toxic | – | – | – | – | – | – | – | – | – | – | –
5 | CNCCCCN(CC(=O)N(CCCNC(=O)CCCOc1cccc(-c2nc3ccc(-c4nc5cc(N6CCN(C)CC6)ccc5[nH]4)cc3[nH]2)c1)CC(N)=O)C(=O)CN(Cc1ccc(OC)cc1)C(=O)CN(CCCCNC)C(=O)CN(C(=O)CCCOc1cccc(-c2nc3ccc(-c4nc5cc(N6CCN(C)CC6)ccc5[nH]4)cc3[nH]2)c1)C1CCCCC1 | Active | Toxic | Non-Toxic | inactive | – | – | – | – | – | – | – | – | –
6 | CNCCCCN(CC(=O)N(CCC(=O)N1CCCC1)CC(=O)N(CCCNC(=O)CCCOc1cccc(-c2nc3ccc(-c4nc5cc(N6CCN(C)CC6)ccc5[nH]4)cc3[nH]2)c1)CC(N)=O)C(=O)CN(CCO)C(=O)CN(CCC(=O)N1CCCC1)C(=O)CCCOc1cccc(-c2nc3ccc(-c4nc5cc(N6CCN(C)CC6)ccc5[nH]4)cc3[nH]2)c1 | Active | Non-Toxic | – | – | – | – | – | – | – | – | – | – | –
7 | CNCCCCN(CC(=O)N(CCN)CC(=O)N(CCCNC(=O)CCCOc1cccc(-c2nc3ccc(-c4nc5cc(N6CCN(C)CC6)ccc5[nH]4)cc3[nH]2)c1)CC(N)=O)C(=O)CN(C)C(=O)CN(CCCn1ccnc1)C(=O)CCCOc1cccc(-c2nc3ccc(-c4nc5cc(N6CCN(C)CC6)ccc5[nH]4)cc3[nH]2)c1 | Active | Toxic | Non-Toxic | Active | Dose-dependent effect | 7% | inactive | 106 nM | inactive | 2800 nM | inactive | inactive | 20%
